# Assay results as given in PMC3644109 (Nature Communications, 2013).
# Legend:
# AtALMT9 [1] = target: T1, AtALMT9 (Arabidopsis thaliana, UniProt Q9LS46); assay: patch clamp of excised cytosolic-side-out vacuolar patches, chloride current; assay type: biochemical; conditions: activator; 1 mM cytosolic; 100 mM chloride bath, pH 7.5
# T1 sequence (Q9LS46 1-598): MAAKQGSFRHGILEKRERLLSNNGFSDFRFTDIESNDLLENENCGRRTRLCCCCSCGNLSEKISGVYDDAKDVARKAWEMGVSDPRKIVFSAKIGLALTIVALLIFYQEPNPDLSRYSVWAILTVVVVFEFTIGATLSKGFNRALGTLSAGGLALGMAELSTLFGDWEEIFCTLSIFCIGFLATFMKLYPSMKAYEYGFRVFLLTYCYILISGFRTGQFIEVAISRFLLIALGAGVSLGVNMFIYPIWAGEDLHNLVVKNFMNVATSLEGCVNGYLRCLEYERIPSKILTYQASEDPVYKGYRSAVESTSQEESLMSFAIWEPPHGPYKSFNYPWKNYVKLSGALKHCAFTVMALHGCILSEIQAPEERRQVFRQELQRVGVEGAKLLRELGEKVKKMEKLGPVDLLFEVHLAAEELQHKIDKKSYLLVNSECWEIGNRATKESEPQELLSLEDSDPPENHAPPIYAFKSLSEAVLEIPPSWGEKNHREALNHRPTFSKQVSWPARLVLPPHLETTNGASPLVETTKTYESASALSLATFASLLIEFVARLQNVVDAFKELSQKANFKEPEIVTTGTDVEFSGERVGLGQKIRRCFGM
# Procedure, shortened: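 Vacuoles came from transiently transformed N. benthamiana leaves expressing the channel (2–3 days post-agroinfiltration) and were released from mesophyll protoplasts by EDTA and mild osmotic shock. Excised cytosolic-side-out patches (seal >2 GΩ) were held in symmetrical chloride: pipette 100 mM HCl pH 6, bath 100 mM HCl, 3 mM MgCl₂, 0.1 mM CaCl₂ pH 7.5. Test compound was perfused on the cytosolic side. Steady currents were compared at -120 mV, before versus after.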
# AtALMT9 [2] = target: T1, AtALMT9; assay: patch clamp of excised cytosolic-side-out vacuolar patches, chloride current; assay type: biochemical; conditions: activator, not permeant, -120 mV, chloride bath, pH 7.5
# AtALMT9 [3] = target: T1, AtALMT9; assay: patch clamp of excised cytosolic-side-out vacuolar patches, Hill fit; assay type: cell-based
# [4] = substrate: O=C(O)C[C@H](O)C(=O)O; assay: cells, lysate or membranes; conditions: malate transport into vacuole
molecule,measurement,setting,value
O=C(O)/C=C/C(=O)O [fumarate],fold increase of chloride current at 1 mM,AtALMT9 [1],5.7±0.4 fold
O=C(O)c1cccc(C(=O)O)c1 [isophtalate],fold increase of chloride current,AtALMT9 [2],2.1±0.1 fold
O=C(O)C[C@H](O)C(=O)O [malate],EC50,AtALMT9 [3],300 µM
O=C(O)CC(=O)C(=O)O [oxaloacetate],fold increase of chloride current at 1 mM,AtALMT9 [1],2.0±0.2 fold
AtALMT9 (Arabidopsis thaliana) (protein) MAAKQGSFRHGILEKRERLLSNNGFSDFRFTDIESNDLLENENCGRRTRLCCCCSCGNLSEKISGVYDDAKDVARKAWEMGVSDPRKIVFSAKIGLALTIVALLIFYQEPNPDLSRYSVWAILTVVVVFEFTIGATLSKGFNRALGTLSAGGLALGMAELSTLFGDWEEIFCTLSIFCIGFLATFMKLYPSMKAYEYGFRVFLLTYCYILISGFRTGQFIEVAISRFLLIALGAGVSLGVNMFIYPIWAGEDLHNLVVKNFMNVATSLEGCVNGYLRCLEYERIPSKILTYQASEDPVYKGYRSAVESTSQEESLMSFAIWEPPHGPYKSFNYPWKNYVKLSGALKHCAFTVMALHGCILSEIQAPEERRQVFRQELQRVGVEGAKLLRELGEKVKKMEKLGPVDLLFEVHLAAEELQHKIDKKSYLLVNSECWEIGNRATKESEPQELLSLEDSDPPENHAPPIYAFKSLSEAVLEIPPSWGEKNHREALNHRPTFSKQVSWPARLVLPPHLETTNGASPLVETTKTYESASALSLATFASLLIEFVARLQNVVDAFKELSQKANFKEPEIVTTGTDVEFSGERVGLGQKIRRCFGM,Km,[4],27 mM
